Test results: ChEMBL document CHEMBL3407350, “Synthesis and anti-hepatitis B virus activity of C4 amide-substituted isosteviol derivatives” (Bioorg Med Chem, 2015)
Converted amounts (≈) assume the structure as drawn.

Assays:
[1] = Cytotoxicity against human HepG2(2.2.15) cells; type: cell-based; details: read-out: TC50 (the source's name)
How it was run: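 Cytotoxicity by MTS: HepG2 2.2.15 cells seeded at 4×10^4 cells/ml for 24 h, exposed to serial dilutions 2.5–160 µg/ml for 3 days; four replicates, viability expressed relative to untreated control; TC50 as 50% cytotoxic concentration.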

[2] = system: Hepatitis B virus; assay: Antiviral activity against HBV infected in human HepG2(2.2.15) cells assessed as inhibition of surface antigen secretion by EIA; type: functional, organism-based
How it was run: (§1)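 HepG2 2.2.15 cells (HepG2 stably carrying a head-to-tail HBV DNA dimer; MEM, 10% FBS, 37 °C, 5% CO2) treated with compound for 3 days; conditioned medium assayed for secreted HBsAg and HBeAg by enzyme immunoassay; mean and SD, n = 3; IC50 taken as 50% inhibitory concentration.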

[3] = Selectivity index, ratio of TC50 for human HepG2(2.2.15) cells to IC50 for HBV infected in human HepG2(2.2.15) cells assessed as inhibition of surface antigen secretion
How it was run: (§2)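 Selectivity index computed as TC50 (MTS, HepG2 2.2.15, 3 days) divided by IC50 for HBsAg, HBeAg or virion DNA inhibition in the same cell line.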

[4] = system: Hepatitis B virus; assay: Antiviral activity against HBV infected in human HepG2(2.2.15) cells assessed as inhibition of e antigen secretion by EIA; type: functional, organism-based; how it was run: as §1
[5] = system: Hepatitis B virus; assay: Antiviral activity against HBV infected in human HepG2(2.2.15) cells assessed as inhibition of viral DNA replication; type: functional, organism-based
How it was run: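 Secreted virion DNA from HepG2 2.2.15 cells after 3 days of compound treatment; HBV DNA isolated from conditioned medium and quantified by SYBR Green real-time PCR (45 cycles, 95 °C 15 s / 58 °C 1 min); mean and SD, n = 3; IC50 as 50% inhibitory concentration.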

[6] = Selectivity index, ratio of TC50 for human HepG2(2.2.15) cells to IC50 for HBV infected in human HepG2(2.2.15) cells assessed as inhibition of e antigen secretion; how it was run: as §2
[7] = Selectivity index, ratio of TC50 for human HepG2(2.2.15) cells to IC50 for HBV infected in human HepG2(2.2.15) cells assessed as inhibition of viral DNA replication; how it was run: as §2

C[C@@]12CC[C@@H]3[C@@](CC[C@H]4[C@@]3(C)CCC[C@@]4(C)NC(=O)c3ccc(I)cc3)(CC1=O)C2
CC50 [1]: 10.5 µg/mL (≈ 20.3 µM)

C[C@@]12CC[C@@H]3[C@@](CC[C@H]4[C@@]3(C)CCC[C@@]4(C)NC(=O)c3ccc(Br)cc3)(CC1=O)C2
CC50 [1]: 14.9 µg/mL (≈ 31.5 µM)
IC50 [2]: 10.5 µg/mL (≈ 22.3 µM)
Selectivity Index [3]: 1.41

Cc1ccc(C(=O)N[C@]2(C)CCC[C@@]3(C)[C@@H]4CC[C@@]5(C)C[C@]4(CC[C@@H]32)CC5=O)cc1
CC50 [1]: 18.9 µg/mL (≈ 46.5 µM)

CCc1ccc(C(=O)N[C@]2(C)CCC[C@@]3(C)[C@@H]4CC[C@@]5(C)C[C@]4(CC[C@@H]32)CC5=O)cc1
CC50 [1]: 21.2 µg/mL (≈ 50.3 µM)
IC50 [4]: 7.38 µg/mL (≈ 17.5 µM)
IC50 [5]: 11.2 µg/mL (≈ 26.6 µM)
IC50 [2]: 5.57 µg/mL (≈ 13.2 µM)
Selectivity Index [6]: 2.87
Selectivity Index [7]: 1.89
Selectivity Index [3]: 3.8

Nc1ccn([C@@H]2CS[C@H](CO)O2)c(=O)n1 [LAMIVUDINE]
CC50 [1]: 205 µg/mL (≈ 894 µM)
IC50 [5]: 41 µg/mL (≈ 179 µM)
IC50 [2]: 49.1 µg/mL (≈ 214 µM)
Selectivity Index [7]: 5
Selectivity Index [3]: 4.17

O=c1[nH]cc(F)c(=O)[nH]1 [FLUOROURACIL]
CC50 [1]: 6.12 µg/mL (≈ 47 µM)

C[C@@]12CC[C@@H]3[C@@](CC[C@H]4[C@@]3(C)CCC[C@@]4(C)NC(=O)c3ccc(C#N)cc3)(CC1=O)C2
CC50 [1]: 10.8 µg/mL (≈ 25.8 µM)
IC50 [2]: 8.45 µg/mL (≈ 20.2 µM)
Selectivity Index [3]: 1.28
